Source: PubChem BioAssay
Sampled rows, rich in hits. Any-hit rate of the full collection: about 4.4%.
MPTP block: blocks calcium-induced mitochondrial swelling | inhibition, % at 10 µM | isolated mouse mitochondria, Ca2+ swelling absorbance, 30 min | hit rate 1.4% among 360,000;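 active means inhibition of 50% or more, scaled per plate between neutral and stimulator controls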
SENP1 inh: SENP1 (human) catalytic domain inhibition. Q9P0U3. recombinant SENP1 catalytic domain, CyPet-SUMO1-YPet FRET cleavage. inhibition, % at 10 µM. hit rate 0.21% among 360,000. AID 624204;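 active means inhibition at least 30% at 10 µM, raw YFP signal under a set limit, fluorescence ratio 0.5 to 1.5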
Target sequence (Q9P0U3 419-644 limits assumed): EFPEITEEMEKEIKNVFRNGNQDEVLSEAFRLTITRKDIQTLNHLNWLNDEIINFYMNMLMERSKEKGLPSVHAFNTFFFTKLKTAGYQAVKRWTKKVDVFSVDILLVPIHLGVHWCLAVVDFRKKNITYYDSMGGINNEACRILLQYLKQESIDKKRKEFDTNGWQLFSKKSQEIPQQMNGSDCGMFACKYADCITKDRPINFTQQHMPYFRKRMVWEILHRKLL
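Test system: recombinant human SENP1 catalytic domain, His6-tagged / Medium: pH 8 Tris buffer with EDTA, NaCl, BME, BSA, NP40, catalase / Also added: SUMO1 FRET substrate flanked by Cypet and Ypet, 25 nM / Times: 50 min reaction at room temperature / Signal: FRET, CFP and YFP emission / Control set: no-enzyme low control and enzyme-plus-DMSO high control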
GRIN3A LBD mod: modulators (binders) of human NR3A ligand-binding domain | NR3A LBD differential scanning fluorimetry, Tm shift; 0% = protein alone, 100% = glycine-bound protein | Tm shift relative to glycine control, % at 25 µM | hit rate 2.5% among 340,000 | AID 1259313;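 active means melting temperature shift of at least 10% of the positive control shift, at one fixed dose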
EBI2 block: antagonists of human EBI2 receptor. P32249. EBI2 beta-arrestin recruitment, luminescence, 7a,25-OHC stimulated. inhibition, % at 5 µM. hit rate 0.81% among 360,000. AID 651636; in the data active means inhibition above about 38%;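 further: enzyme fragment complementation signal reports receptor beta-arrestin coupling in cells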
Target sequence (P32249 whole entry, looked up, the tested form may be a part): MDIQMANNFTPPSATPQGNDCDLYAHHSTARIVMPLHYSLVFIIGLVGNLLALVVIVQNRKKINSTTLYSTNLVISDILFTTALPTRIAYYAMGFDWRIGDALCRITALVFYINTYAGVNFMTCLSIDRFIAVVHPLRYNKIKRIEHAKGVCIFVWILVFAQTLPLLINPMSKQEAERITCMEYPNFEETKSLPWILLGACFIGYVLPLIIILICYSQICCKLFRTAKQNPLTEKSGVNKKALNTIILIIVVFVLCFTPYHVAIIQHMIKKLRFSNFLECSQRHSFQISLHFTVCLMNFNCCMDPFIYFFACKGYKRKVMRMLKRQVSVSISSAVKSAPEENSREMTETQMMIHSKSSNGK
Large screens that a line does not name were inactive.

O=C(Nc1ccc2c(c1)OCO2)Nc1ccc2c(c1)OCO2	none
CN(C)c1ccc(NC(=O)c2sc(SCC(=O)Nc3ccc(Br)cc3)nc2N)cc1	GRIN3A LBD mod 16
O=C(Nc1ccc(F)cc1)Oc1ccccc1N1CCOCC1	none
O=C(CSc1nnc(-c2c[nH]c3ccccc23)o1)c1ccc(-c2ccccc2)cc1	GRIN3A LBD mod 24.2
COc1ccc([C@H]2N[C@]3(CCCN(CC4CCCCC4)C3=O)[C@H]3C(=O)N(Cc4ccccc4)C(=O)[C@@H]23)cc1	none (no result: GRIN3A LBD mod)
CS(=O)(=O)c1ccc(C(=O)OCC(=O)NC(=O)C2CCCCC2)cc1[N+](=O)[O-]	GRIN3A LBD mod 19
CC(NC(=O)CN(c1ccc(Cl)cc1)S(C)(=O)=O)c1ccccc1 (stereo unspecified)	none
Cc1ccc(C(=O)Nc2ccc(Nc3ccccc3)cc2)cc1Br	GRIN3A LBD mod 25
CN1CCN(C(=S)c2ccc(Cl)cc2)CC1	GRIN3A LBD mod 10
O=C(NC1CC1)C1CCN(C(=O)c2ccccc2Cl)CC1	none
COc1ccccc1C(=O)NNC(=O)CCC(=O)NCc1ccccc1	GRIN3A LBD mod 12
Cc1nc(N2CCc3ccccc3C2)[nH]c(=O)c1CCC(C)C	none
CN(C)Cc1c(C(=O)N/N=C/C=C/c2ccccc2)nnn1-c1nonc1N	none
CCOc1cc(NC(=S)NCCCN2CCOCC2)c(OCC)cc1NC(=O)c1cccs1	none
CCN1C2=NCCCN2c2ccccc21	GRIN3A LBD mod 11
Cc1ccc(C(=O)N/N=C\c2ccc(-c3ccc(Cl)c(Cl)c3)o2)cn1	GRIN3A LBD mod 12
Cc1[nH]c2ccccc2c1CCCO	none (no result: MPTP block, SENP1 inh, EBI2 block)
COCCCn1c(SCC(=O)O)nc2cc(OC)c(OC)cc2c1=N	none
NC(=O)c1ccsc1NC(=O)c1ccc(S(=O)(=O)N2CCCc3ccccc32)cc1	GRIN3A LBD mod 16
FC(F)Sc1nc(-c2ccccc2)c(-c2ccccc2)n1C(F)F	GRIN3A LBD mod 18
Cc1ccc2c(Cl)cc(Cl)c(OCC(=O)Nc3cccc(S(N)(=O)=O)c3)c2n1	GRIN3A LBD mod 11
O=C(NC(=S)Nc1cnc2ccccc2c1)c1ccccc1	none
CCCCOc1cccc(-c2cc(C(=O)NNC(=S)NCC)c3ccccc3n2)c1	GRIN3A LBD mod 11
O=C(Nc1cccc(F)c1)Nc1ccc2c(c1)C(=O)OC2	GRIN3A LBD mod 13.7
COc1ccc(NC(=O)Nc2ccc3c(c2)N(C)C(=O)CS3)cc1OC	none
O=C(Nc1ccc(F)cc1)Nc1ccc2c(c1)OCO2	GRIN3A LBD mod 11.5
Cc1ccc(S(=O)(=O)N/N=C/c2ccc(O)cc2O)cc1[N+](=O)[O-]	none
CN(CCc1ccccn1)C1CC(=O)N(c2ccc(Cl)cc2)C1=O (stereo unspecified)	GRIN3A LBD mod 14
COc1ccc(/C=N/OC(=O)Nc2ccc(Cl)cc2)c(OC)c1	GRIN3A LBD mod 10
Cc1cccc(S(=O)(=O)c2c(N)n(-c3ccccc3)c3nc4ccccc4nc23)c1	GRIN3A LBD mod 11.5
CN(C)S(=O)(=O)c1cc(C(=O)Nc2ccccc2C(=O)NC2CC2)ccc1Cl	none
S=C(NCCC(c1ccccc1)c1ccccc1)Nc1ccccc1Cl	none
O=C(O)c1ccc(N=NNc2cccc([N+](=O)[O-])c2)cc1	none
C=CCNC(=S)NC(=O)c1oc2ccccc2c1C	none
COc1cc(NC(=O)c2cccc(Cl)c2)ccc1NC(=O)c1cccs1	GRIN3A LBD mod 30
Oc1ccc(/C=N/Nc2ccnc3cc(Cl)ccc23)c(O)c1O	GRIN3A LBD mod 18
COc1ccc(C(CNC(=O)CCNC(=O)c2ccccc2OC)N2CCCC2)cc1 (stereo unspecified)	none
N#Cc1cccc(S(=O)(=O)Nc2c(NC3CCCCC3)c3ccccc3oc2=O)c1	none
COc1ccc(/C=N\NS(=O)(=O)c2ccc(C)cc2)cc1COc1ccccc1[N+](=O)[O-]	GRIN3A LBD mod 12
CCOC(=O)N1CCN(S(=O)(=O)c2c(C)cc(C)cc2C)CC1	none
CC(C)NC(=O)COC(=O)c1ccccc1C(=O)c1ccccc1	none
O=C(CSc1nnc(NC(=O)c2c(F)cccc2F)s1)NCc1ccc(F)cc1	none
CCN1C(=O)c2cccc3c(NS(=O)(=O)c4ccc(NC(C)=O)cc4)ccc1c23	none
COc1cccc(-n2cc(-c3ccc(F)cc3)[nH]c2=S)c1	none
COc1ccc(CNc2ccc([N+](=O)[O-])cc2C)cc1	none
O=C(O)c1cccc(-n2sc3ccccc3c2=O)c1	GRIN3A LBD mod 22.8
CCNC(=S)NNC(=O)c1cc(-c2cccc(OCC)c2)nc2ccccc12	none
O=C(Nc1ccc2ncccc2c1)c1cccc(Br)c1	GRIN3A LBD mod 22
COc1cccc(NC(=O)CSc2nnc(NC(=O)C3CC3)s2)c1	GRIN3A LBD mod 31
COCCCNc1nc(-c2ccncc2)nc2ccccc12	none
Cc1ccc(NC(=O)C(NC2CCCC2)c2ccccc2)cc1Cl (stereo unspecified)	none
COCc1cccc(-c2csc(C(C)(NC(C)=O)c3ccc(OC)cc3)n2)c1 (stereo unspecified)	none (no result: GRIN3A LBD mod)
COc1ccc(/C=C2\SC(=S)N(CCC(=O)NCCc3ccc(O)cc3)C2=O)cc1	GRIN3A LBD mod 15.3
CCCCCNC(=O)c1ccc2c(=O)[nH]c3c(C(=O)NCC4CCCO4)sc(=S)n3c2c1 (stereo unspecified)	SENP1 inh 52
NS(=O)(=O)c1ccc(NC(=O)/C=C/c2cn(-c3ccccc3)nc2-c2cccc(Cl)c2)cc1	GRIN3A LBD mod 31
CC1=NN(c2ccccc2)C(=O)/C1=C/C=C/c1ccc(N(C)C)cc1	EBI2 block 56
Cc1ccc2nc(SCC(=O)Nc3cc(C)on3)c(C)cc2c1	none
N#C/C(C(=O)Nc1ccc(Cl)cc1)=C(/S)Nc1ccccc1	GRIN3A LBD mod 32, EBI2 block 57
O=C(NCCS(=O)(=O)N1CCN(c2ccc(F)cc2)CC1)c1ccco1	GRIN3A LBD mod 22
O=C(CC(C(=O)O)c1ccc(Cl)cc1)c1ccccc1 (stereo unspecified)	none
Cc1c(Cl)ccc2c(C(O)CBr)cc(-c3ccccc3)nc12 (stereo unspecified)	GRIN3A LBD mod 32
COc1cc(/C=N/n2cnn(Cc3ccccc3Cl)c2=S)cc(OC)c1OC	none
O=[N+]([O-])c1ccc(N=Nc2c(Cl)cc(O)cc2Cl)cc1	GRIN3A LBD mod 18
COc1cc(/C=C2\SC(=O)N(CCNC(=O)c3sc4cc(F)ccc4c3Cl)C2=O)cc(OC)c1OC	none
O=C(CCN1C(=O)/C(=C/c2ccccc2)SC1=S)NCCc1ccc(O)cc1	GRIN3A LBD mod 17.0
O=C1c2ccccc2CCC12N=NCC2c1ccc(Cl)cc1 (stereo unspecified)	none
